Active and inactive are the calls of the source. The rule behind the calls is not given here.

Data set [1] addresses D(1A) dopamine receptor (Homo sapiens) (UniProt P21728). Description: Binding affinity to human dopamine D1 receptor at 10 uM by radioligand displacement assay relative to control. (In general: In a radioligand displacement assay an active substance lowers the binding of a labelled ligand.)
The target of data set [2] is Neuromedin-K receptor (Homo sapiens) (UniProt P29371). As to the kind of experiment: Binding affinity to human NK3 receptor at 10 uM by radioligand displacement assay relative to control.
Neuromedin-K receptor (Homo sapiens), sequence (P29371 whole entry): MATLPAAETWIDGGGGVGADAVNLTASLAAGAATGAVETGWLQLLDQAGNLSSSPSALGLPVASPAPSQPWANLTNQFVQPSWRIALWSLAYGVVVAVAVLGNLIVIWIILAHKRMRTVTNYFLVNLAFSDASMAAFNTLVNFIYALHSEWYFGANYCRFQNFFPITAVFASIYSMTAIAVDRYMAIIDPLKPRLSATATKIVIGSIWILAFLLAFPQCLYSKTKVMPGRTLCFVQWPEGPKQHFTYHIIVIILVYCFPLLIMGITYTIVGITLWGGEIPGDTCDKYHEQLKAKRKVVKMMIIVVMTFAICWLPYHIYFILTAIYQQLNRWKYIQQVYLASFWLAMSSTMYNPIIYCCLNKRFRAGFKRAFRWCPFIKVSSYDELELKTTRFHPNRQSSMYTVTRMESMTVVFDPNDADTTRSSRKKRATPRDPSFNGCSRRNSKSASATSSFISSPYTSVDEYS
Data set [3] deals with 5-hydroxytryptamine receptor 2C (Homo sapiens) (UniProt P28335). As to the kind of experiment: Binding affinity to human 5-HT2C receptor at 10 uM by radioligand displacement assay relative to control.
5-hydroxytryptamine receptor 2C (Homo sapiens), sequence (P28335 whole entry): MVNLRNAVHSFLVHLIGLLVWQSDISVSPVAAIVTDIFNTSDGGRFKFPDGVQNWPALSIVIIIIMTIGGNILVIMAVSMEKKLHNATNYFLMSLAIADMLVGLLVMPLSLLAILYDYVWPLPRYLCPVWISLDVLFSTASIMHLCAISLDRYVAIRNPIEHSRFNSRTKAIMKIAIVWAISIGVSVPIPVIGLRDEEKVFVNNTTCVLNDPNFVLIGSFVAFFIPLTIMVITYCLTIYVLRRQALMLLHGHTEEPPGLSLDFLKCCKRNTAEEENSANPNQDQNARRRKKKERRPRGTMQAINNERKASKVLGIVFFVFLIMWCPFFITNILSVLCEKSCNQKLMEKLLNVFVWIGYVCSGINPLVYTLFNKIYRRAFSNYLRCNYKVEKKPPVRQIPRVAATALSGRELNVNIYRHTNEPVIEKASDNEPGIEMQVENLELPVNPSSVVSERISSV
The target in data set [4] is 5-hydroxytryptamine receptor 1A (Homo sapiens) (UniProt P08908). As to the kind of experiment: Binding affinity to human 5-HT1A receptor at 10 uM by radioligand displacement assay relative to control.
5-hydroxytryptamine receptor 1A (Homo sapiens), sequence (P08908 whole entry): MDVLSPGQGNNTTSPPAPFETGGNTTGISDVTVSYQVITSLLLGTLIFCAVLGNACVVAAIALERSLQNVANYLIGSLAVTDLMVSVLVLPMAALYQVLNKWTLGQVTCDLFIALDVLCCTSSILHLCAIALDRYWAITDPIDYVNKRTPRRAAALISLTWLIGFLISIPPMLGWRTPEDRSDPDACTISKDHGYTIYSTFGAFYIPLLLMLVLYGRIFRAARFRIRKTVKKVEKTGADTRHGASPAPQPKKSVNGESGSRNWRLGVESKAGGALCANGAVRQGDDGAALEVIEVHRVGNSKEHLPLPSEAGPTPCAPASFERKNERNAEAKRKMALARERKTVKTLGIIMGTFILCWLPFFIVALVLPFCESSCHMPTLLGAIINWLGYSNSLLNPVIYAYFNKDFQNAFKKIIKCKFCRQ
The subject of data set [5] is Mus musculus. Description: Toxicity in ICR mouse assessed as effect on locomotor activity measured moved distance per 4 mins at 1 mg/kg, ip after 240 mins by open field test (reference value: 398 70 cm). Type of data set: organism-based. The arrangement: dose 1 mg/kg, route intraperitoneal. Particulars: in vivo.
In data set [6] the target is Sodium-dependent dopamine transporter (Homo sapiens) (UniProt Q01959). As to the kind of experiment: Binding affinity to human dopamine transporter at 10 uM by radioligand displacement assay relative to control.
Data set [7] has as its target Sigma non-opioid intracellular receptor 1 (Rattus norvegicus) (UniProt Q9R0C9). Description: Positive allosteric modulation of Wistar rat sigma 1 receptor assessed as increase in electrically-stimulated vas deferens contraction at 10 uM after 10 mins. An outline of the steps:
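Isolated rat vas deferens, proximal ~15 mm segments, in K-H buffer at 32 °C gassed […], with 1.0 g passive tension and a 60 min adaptation. Field-stimulated at 0.1 Hz, 1 ms, 50 V. Cumulative PRE-084 (1–100 µM) was given, then washout and a 30 min rest. Test compound 10 µM was added for 10 min before cumulative PRE-084. Response is % increase over baseline amplitude; n=6, mean ± SEM, paired t-test.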

Data set [8] deals with Vasoactive intestinal polypeptide receptor 1 (Homo sapiens) (UniProt P32241). As to the kind of experiment: Binding affinity to human VPAC1 receptor at 10 uM by radioligand displacement assay relative to control.
Vasoactive intestinal polypeptide receptor 1 (Homo sapiens), sequence (P32241 whole entry): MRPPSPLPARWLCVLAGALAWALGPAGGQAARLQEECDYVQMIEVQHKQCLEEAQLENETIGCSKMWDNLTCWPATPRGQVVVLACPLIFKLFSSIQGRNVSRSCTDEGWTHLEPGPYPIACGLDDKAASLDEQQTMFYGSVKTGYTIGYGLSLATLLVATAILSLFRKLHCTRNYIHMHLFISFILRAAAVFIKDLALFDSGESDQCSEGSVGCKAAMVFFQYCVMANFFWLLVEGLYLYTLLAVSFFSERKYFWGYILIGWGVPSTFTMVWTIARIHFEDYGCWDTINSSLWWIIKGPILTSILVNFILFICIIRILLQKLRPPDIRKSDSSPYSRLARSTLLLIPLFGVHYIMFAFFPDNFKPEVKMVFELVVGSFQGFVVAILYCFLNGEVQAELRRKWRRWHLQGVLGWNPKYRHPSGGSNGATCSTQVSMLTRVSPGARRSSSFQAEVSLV
Data set [9] has as its system Mus musculus. As to the kind of experiment: Toxicity in ip dosed ICR mouse assessed as effect on motor strength measured within 5 secs by traction test. It is filed as organism-based. Particulars: in vivo, 5 s.
The target in data set [10] is 5-hydroxytryptamine receptor 1B (Homo sapiens) (UniProt P28222). As to the kind of experiment: Binding affinity to 5-HT1B receptor (unknown origin) at 10 uM by radioligand displacement assay relative to control.
The target of data set [11] is D(2) dopamine receptor (Homo sapiens) (UniProt P14416). Description: Binding affinity to human dopamine D2S receptor at 10 uM by radioligand displacement assay relative to control.
D(2) dopamine receptor (Homo sapiens), sequence (P14416 whole entry): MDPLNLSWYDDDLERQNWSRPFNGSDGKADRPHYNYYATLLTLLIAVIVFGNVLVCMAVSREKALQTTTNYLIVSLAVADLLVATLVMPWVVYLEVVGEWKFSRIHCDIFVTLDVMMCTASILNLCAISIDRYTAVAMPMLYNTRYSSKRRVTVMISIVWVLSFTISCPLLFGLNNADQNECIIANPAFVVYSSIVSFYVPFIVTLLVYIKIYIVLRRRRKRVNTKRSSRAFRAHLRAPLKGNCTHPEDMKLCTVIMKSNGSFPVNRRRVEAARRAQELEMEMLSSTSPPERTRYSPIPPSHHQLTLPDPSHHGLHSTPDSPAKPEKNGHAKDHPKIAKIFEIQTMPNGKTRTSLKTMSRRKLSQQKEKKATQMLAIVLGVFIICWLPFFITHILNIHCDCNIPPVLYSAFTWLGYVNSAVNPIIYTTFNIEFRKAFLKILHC
The target in data set [12] is Sigma non-opioid intracellular receptor 1 (Homo sapiens, UniProt Q99720). As to the kind of experiment: Displacement of [3H]1,3-di(2-tolyl)guanidine from sigma 1 receptor in human Jurkat cells. Type of data set: cell-based.
Sigma non-opioid intracellular receptor 1, sequence (Q99720 whole entry): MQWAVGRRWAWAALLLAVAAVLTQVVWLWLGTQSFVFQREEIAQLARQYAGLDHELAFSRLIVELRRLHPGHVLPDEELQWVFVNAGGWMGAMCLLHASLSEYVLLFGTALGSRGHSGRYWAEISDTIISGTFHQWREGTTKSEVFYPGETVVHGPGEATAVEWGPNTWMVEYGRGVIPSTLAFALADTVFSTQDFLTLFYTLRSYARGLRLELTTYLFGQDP
Data set [13] relates to Mus musculus. Description: Toxicity in ICR mouse assessed as effect on locomotor activity measured moved distance per 4 mins at 10 mg/kg, ip after 30 mins by open field test (reference value: 1124 121 cm). The arrangement: dose 10 mg/kg, route intraperitoneal. It is filed as organism-based. Particulars: in vivo.
The target in data set [14] is Galanin receptor type 1 (Homo sapiens) (UniProt P47211). Description: Binding affinity to human GAL1 receptor at 10 uM by radioligand displacement assay relative to control.
Data set [15] concerns Mus musculus. As to the kind of experiment: Toxicity in ICR mouse assessed as effect on locomotor activity measured moved distance per 4 mins at 10 mg/kg, ip after 240 mins by open field test (reference value: 398 70 cm). It is filed as organism-based. The arrangement: dose 10 mg/kg, route intraperitoneal. Particulars: in vivo.
Data set [16] has as its target Muscarinic acetylcholine receptor M3 (Homo sapiens) (UniProt P20309). As to the kind of experiment: Binding affinity to human muscarinic M3 receptor at 10 uM by radioligand displacement assay relative to control.
Data set [17] addresses C-C chemokine receptor type 1 (Homo sapiens) (UniProt P32246). Description: Binding affinity to human CCR1 at 10 uM by radioligand displacement assay relative to control.
The target in data set [18] is Substance-K receptor (Homo sapiens) (UniProt P21452). As to the kind of experiment: Binding affinity to human NK2 receptor at 10 uM by radioligand displacement assay relative to control.
Data set [19] has as its target Kappa-type opioid receptor (Homo sapiens) (UniProt P41145). As to the kind of experiment: Binding affinity to kappa opioid receptor (unknown origin) at 10 uM by radioligand displacement assay relative to control.
Data set [20] addresses Galanin receptor type 2 (Homo sapiens) (UniProt O43603). Description: Binding affinity to human GAL2 receptor at 10 uM by radioligand displacement assay relative to control.
Data set [21] addresses Endothelin-1 receptor (Homo sapiens) (UniProt P25101). As to the kind of experiment: Binding affinity to human ETA receptor at 10 uM by radioligand displacement assay relative to control.
In data set [22] the test system is Mus musculus. Description: Cognitive enhancing effect in ip dosed ICR mouse assessed as increase in retention latency administered 60 mins prior to testing measured after 24 hrs by passive avoidance test. Type of data set: functional, organism-based.
The target of data set [23] is 5-hydroxytryptamine receptor 3A (Homo sapiens) (UniProt P46098). Description: Binding affinity to human 5-HT3 receptor at 10 uM by radioligand displacement assay relative to control.
5-hydroxytryptamine receptor 3A (Homo sapiens), sequence (P46098 whole entry): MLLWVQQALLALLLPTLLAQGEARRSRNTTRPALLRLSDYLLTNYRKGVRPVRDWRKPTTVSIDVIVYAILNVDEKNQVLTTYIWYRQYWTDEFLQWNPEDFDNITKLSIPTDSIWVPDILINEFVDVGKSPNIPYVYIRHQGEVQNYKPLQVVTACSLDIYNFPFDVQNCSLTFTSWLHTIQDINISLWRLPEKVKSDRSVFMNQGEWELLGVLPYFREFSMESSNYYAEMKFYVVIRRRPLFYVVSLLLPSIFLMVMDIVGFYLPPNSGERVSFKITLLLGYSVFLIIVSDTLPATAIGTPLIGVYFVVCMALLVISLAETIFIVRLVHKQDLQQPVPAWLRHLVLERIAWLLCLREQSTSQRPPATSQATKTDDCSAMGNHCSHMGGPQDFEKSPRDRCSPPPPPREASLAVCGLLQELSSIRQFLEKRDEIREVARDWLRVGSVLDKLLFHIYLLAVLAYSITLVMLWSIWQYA

Kappa-type opioid receptor (Homo sapiens), sequence (P41145 whole entry): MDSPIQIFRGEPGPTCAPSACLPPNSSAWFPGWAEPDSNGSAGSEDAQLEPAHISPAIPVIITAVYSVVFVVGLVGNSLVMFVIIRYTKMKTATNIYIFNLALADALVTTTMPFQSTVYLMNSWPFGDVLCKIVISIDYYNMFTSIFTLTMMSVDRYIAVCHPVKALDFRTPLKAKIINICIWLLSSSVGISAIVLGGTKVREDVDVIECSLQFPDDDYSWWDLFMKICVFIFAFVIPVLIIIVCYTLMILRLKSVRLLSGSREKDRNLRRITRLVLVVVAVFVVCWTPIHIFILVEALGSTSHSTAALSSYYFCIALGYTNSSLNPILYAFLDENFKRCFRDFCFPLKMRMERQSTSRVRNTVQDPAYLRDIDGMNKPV
Galanin receptor type 2 (Homo sapiens), sequence (O43603 whole entry): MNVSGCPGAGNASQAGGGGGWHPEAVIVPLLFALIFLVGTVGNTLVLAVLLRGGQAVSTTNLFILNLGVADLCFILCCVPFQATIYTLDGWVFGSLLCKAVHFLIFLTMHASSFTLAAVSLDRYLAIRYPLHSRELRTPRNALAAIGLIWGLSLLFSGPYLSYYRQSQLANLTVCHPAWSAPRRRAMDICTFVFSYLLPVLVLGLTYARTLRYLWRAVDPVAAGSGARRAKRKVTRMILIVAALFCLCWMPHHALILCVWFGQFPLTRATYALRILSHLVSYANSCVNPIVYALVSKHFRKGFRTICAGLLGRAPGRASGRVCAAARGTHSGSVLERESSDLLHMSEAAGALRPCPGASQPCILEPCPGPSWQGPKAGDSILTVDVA
C-C chemokine receptor type 1 (Homo sapiens), sequence (P32246 whole entry): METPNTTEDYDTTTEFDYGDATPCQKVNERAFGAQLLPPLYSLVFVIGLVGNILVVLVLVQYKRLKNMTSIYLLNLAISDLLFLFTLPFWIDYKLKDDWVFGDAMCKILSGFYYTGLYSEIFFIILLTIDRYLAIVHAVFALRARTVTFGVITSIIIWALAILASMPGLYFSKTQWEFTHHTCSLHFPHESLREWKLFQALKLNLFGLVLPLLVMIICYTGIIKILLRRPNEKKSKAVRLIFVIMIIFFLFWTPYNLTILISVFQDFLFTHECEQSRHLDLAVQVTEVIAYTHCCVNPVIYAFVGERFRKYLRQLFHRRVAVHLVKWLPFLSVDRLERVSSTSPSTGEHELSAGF
Endothelin-1 receptor (Homo sapiens), sequence (P25101 whole entry): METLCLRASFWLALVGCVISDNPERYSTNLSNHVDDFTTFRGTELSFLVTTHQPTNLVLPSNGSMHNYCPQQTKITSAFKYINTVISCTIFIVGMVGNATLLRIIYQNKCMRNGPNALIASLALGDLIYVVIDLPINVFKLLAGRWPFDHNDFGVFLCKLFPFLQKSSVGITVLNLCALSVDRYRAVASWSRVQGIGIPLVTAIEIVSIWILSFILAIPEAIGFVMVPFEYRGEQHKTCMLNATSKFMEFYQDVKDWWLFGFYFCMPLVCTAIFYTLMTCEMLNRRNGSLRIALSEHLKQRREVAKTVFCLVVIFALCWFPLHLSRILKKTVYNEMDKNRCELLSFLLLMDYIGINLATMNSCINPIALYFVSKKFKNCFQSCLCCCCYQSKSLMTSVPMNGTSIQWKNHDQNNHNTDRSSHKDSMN
D(1A) dopamine receptor (Homo sapiens), sequence (P21728 whole entry): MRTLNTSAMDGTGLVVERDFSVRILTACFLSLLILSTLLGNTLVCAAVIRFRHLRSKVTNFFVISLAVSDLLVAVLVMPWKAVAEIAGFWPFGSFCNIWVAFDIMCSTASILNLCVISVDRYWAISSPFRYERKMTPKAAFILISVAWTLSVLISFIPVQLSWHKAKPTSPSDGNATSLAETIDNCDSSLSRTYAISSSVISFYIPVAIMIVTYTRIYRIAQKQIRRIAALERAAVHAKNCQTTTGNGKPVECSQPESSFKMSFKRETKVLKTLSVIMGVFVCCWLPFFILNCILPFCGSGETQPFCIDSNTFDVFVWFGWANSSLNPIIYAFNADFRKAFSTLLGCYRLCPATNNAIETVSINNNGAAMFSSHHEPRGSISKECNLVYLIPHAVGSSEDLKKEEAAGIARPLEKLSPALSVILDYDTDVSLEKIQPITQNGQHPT

One may read the inhibition as the drop in the measured response relative to a control, in per cent. One may read the ED50 as the dose at which the effect has come halfway, by size or by number of responders. The IC50 is the concentration that gives 50% inhibition. Read a high IC50 as lower potency. Turning to `C[C@H]1[C@@H](c2ccccc2)CC(=O)N1CC(N)=O`, the inhibition in [1] is -6%; in [2] it was -7%; in data set [3] it was -2%; in [4], -4%; in data set [6] it was 4%; in [8], -2%. Also, the inhibition in data set [10] was 0%; in data set [11], 5%; in [14] it was -2%; in data set [16], -7%; in data set [17] it was -5%; in [18], -3%. Further, the inhibition in data set [19] was -5%; in data set [20], -4%; in [21] it was -2%; in [23] it was -1%. Also, the Activity in the data set on Mus musculus [5] is 626 cm; in the data set on Mus musculus [13], 1026 cm; with Mus musculus [15], 359 cm; in the data set with Mus musculus [22] it was “Dose-dependent effect”. Further, the result in data set [7] was inactive. For the same compound, the ED50 with Mus musculus [9] amounted to 595 mg/kg. In addition, in data set [12], the IC50 was 43 nM.

For the origin of these results see ChEMBL document CHEMBL2390917, “Synthesis and biological evaluation of 2-(5-methyl-4-phenyl-2-oxopyrrolidin-1-yl)-acetamide stereoisomers as novel positive allosteric modulators of sigma-1 receptor” (Bioorg Med Chem, 2013).
